Screens deposited in PubChem by The Scripps Research Institute Molecular Screening Center.
SIAE primary: blocks human sialic acid acetylesterase. Q9HAT2. SIAE FP-Rh probe binding, fluorescence polarization. inhibition, % at 9.66 µM. 0.69% of 370,000 active. AID 1053197;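 active means inhibition above a cutoff: mean of compounds within the control limits plus 3 SD of those, cut at about 17% in these data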;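 further: 0% = plate median of compound wells and 100% = probe without SIAE protein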
TDP2 absorb: TDP2 (human) inhibition, absorbance primary screen | O95551 | recombinant TDP2, T5PNP hydrolysis, p-nitrophenol absorbance 415 nm | inhibition, % at 12.8 µM | 0.34% of 370,000 active | AID 720702;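 active means inhibition above the mean of all tested compounds plus 3 SD, set per campaign, cut at about 25% in these data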;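 further: 0% = DMSO with enzyme and 100% = buffer with substrate but no TDP2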
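System: recombinant human TDP2 / Amount: 120 nM TDP2 per well / Also added: 5 mM T5PNP chromogenic substrate / Doses: 12.8 µM single point, 1% DMSO / Incubation: 2 h at 37 °C / Detection: p-Nitrophenol epi absorbance / Evaluation: % inhibition relative to enzyme-containing and enzyme-free wells / Repeats: singlicate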
UHRF1 MBD2 ctr: UHRF1 methyl-DNA binding inhibition | UHRF1 binding to methylated oligo, TR-FRET | inhibition, % at 4.4 µM | 0.75% of 370,000 active; in the data active means inhibition above about 21%;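 further: UHRF1 SRA domain binding a hemimethylated CpG hairpin DNA probe; 0% = median of test compound wells and 100% = reference inhibitor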
Target sequence (Q96T88 whole entry, looked up, the tested form may be a part): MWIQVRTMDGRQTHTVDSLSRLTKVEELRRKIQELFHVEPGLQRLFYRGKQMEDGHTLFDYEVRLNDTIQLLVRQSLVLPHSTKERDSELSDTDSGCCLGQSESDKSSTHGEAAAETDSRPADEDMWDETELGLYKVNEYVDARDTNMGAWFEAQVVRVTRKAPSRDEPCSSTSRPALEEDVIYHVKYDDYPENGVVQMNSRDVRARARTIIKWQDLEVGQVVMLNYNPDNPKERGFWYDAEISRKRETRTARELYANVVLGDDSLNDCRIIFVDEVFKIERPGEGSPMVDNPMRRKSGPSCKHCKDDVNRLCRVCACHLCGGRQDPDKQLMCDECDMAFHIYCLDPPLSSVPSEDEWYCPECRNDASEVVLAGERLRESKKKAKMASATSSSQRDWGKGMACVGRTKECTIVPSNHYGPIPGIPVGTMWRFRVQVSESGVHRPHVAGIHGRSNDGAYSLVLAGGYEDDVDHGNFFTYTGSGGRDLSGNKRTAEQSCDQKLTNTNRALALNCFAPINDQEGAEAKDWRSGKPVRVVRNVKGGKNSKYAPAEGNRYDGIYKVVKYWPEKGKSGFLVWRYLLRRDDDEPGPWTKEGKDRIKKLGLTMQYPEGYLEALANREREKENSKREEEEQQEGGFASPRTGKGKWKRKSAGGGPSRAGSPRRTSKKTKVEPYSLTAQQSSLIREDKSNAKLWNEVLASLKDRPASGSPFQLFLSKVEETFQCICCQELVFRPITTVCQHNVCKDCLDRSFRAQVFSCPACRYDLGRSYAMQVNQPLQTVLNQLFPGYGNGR
LEDGF integ inh: blocks HIV-1 LEDGF/p75-dependent DNA integration. 0.64% of 370,000 active. TR-FRET IN-LEDGF/p75 DNA integration, Eu/Cy5. inhibition, % at 3.7 µM. AID 743269;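 active means inhibition above the screen-wide mean plus 3 SD, cut at about 13% in these data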;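 further: signal is the Cy5 over europium emission ratio at 671 and 618 nm; 0% = plate median of compound wells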
PRMT1 FP inh: inhibitors of human PRMT1; Q99873; recombinant PRMT1, activity-based probe fluorescence polarization; inhibition, % at 2.79 µM; 1.3% of 370,000 active;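 active means inhibition above about 21% made by adding two undisclosed values, limit read from the data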
MBD2 DNA inh: blocks human MBD2 binding to methylated DNA | inhibition, % at 4.4 µM | 0.31% of 370,000 active | TR-FRET, MBD2 binding to methylated oligonucleotide | Q9UBB5 | AID 686964; in the data active means inhibition above about 13%
PRMT1 confirm: confirmation of human PRMT1 inhibitors. shares compounds with PRMT1 FP inh. recombinant His-PRMT1, activity-based probe fluorescence polarization. inhibition, % at 2.79 µM. 42% of 3,300 active;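 active means mean inhibition across replicates above the hit cutoff derived for the earlier primary screen, cut at about 22% in these data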
* marks the source's active call; other numbers are inactive results. This is a sample that favours compounds with a hit; in the whole collection about 3.3% have one here.

`Cc1ccc(/C=C2/NC(=O)N(c3ccccc3)C2=O)o1` gave SIAE primary 2, TDP2 absorb 8, UHRF1 MBD2 ctr 0, LEDGF integ inh 0, PRMT1 FP inh 60*, MBD2 DNA inh -2 and PRMT1 confirm 30*.
CC(C)OC(=O)CSc1nnc(-c2ccc(C(C)(C)C)cc2)n1N was read as SIAE primary 0, TDP2 absorb 0, UHRF1 MBD2 ctr 1, LEDGF integ inh 1, PRMT1 FP inh 53*, MBD2 DNA inh -3 and PRMT1 confirm 60*.
`Nc1ccc2nc3c(=O)n(C4CCCCC4)c(=O)[nH]c3nc2c1` gave SIAE primary 10, TDP2 absorb -19, UHRF1 MBD2 ctr -96, LEDGF integ inh -2, PRMT1 FP inh 145*, MBD2 DNA inh -30 and PRMT1 confirm 132*.
CC(C)CSc1n[nH]c(=S)s1 was read as SIAE primary 1, TDP2 absorb -11, UHRF1 MBD2 ctr 0, LEDGF integ inh -1, PRMT1 FP inh 13 and MBD2 DNA inh -1.
`Cc1ccc(CNC(=O)c2ccc(NC(=O)CCS(=O)(=O)c3cccs3)cc2)cc1` gave SIAE primary 0, TDP2 absorb 0, UHRF1 MBD2 ctr -1, LEDGF integ inh 3, PRMT1 FP inh 35*, MBD2 DNA inh 5 and PRMT1 confirm 2.
For CC(=O)NC(c1ccc(F)c(F)c1)c1nc(-c2cnc3ccccc3c2)cs1 (stereo not given) the results were SIAE primary -4, TDP2 absorb -1, UHRF1 MBD2 ctr -1, LEDGF integ inh -1, PRMT1 FP inh 32*, MBD2 DNA inh -3 and PRMT1 confirm 3.
`Fc1ccc(F)c(C2=NNC(=NCC3CCCO3)SC2)c1` (stereo not given) gave SIAE primary -5, TDP2 absorb -19, UHRF1 MBD2 ctr -5, LEDGF integ inh -2, PRMT1 FP inh 38*, MBD2 DNA inh -11 and PRMT1 confirm 10.
`CC(=O)Nc1ccc(SCC(=O)c2cc(C)n(C)c2C)cc1` gave SIAE primary 6, TDP2 absorb -8, UHRF1 MBD2 ctr -1, LEDGF integ inh -2, PRMT1 FP inh 36*, MBD2 DNA inh 1 and PRMT1 confirm 16.
Cn1c(=O)c2c(SCC(=O)Nc3ccccc3F)nc(C3CC3)nc2n(C)c1=O was read as SIAE primary 1, TDP2 absorb -10, UHRF1 MBD2 ctr 5, LEDGF integ inh -2, PRMT1 FP inh 5 and MBD2 DNA inh 0.
For Nn1c(SCC(=O)Nc2ccc(OCc3ccccc3)cc2)nnc1-c1cc(-c2ccc(Cl)cc2)n[nH]1 the results were SIAE primary 5, TDP2 absorb 1, UHRF1 MBD2 ctr 0, LEDGF integ inh -3, PRMT1 FP inh 2 and MBD2 DNA inh 0.
`O=c1[nH]c(-[n+]2ccc3ccccc3c2)c(/C=N/N=C(\[O-])c2ccccc2)s1` gave SIAE primary 6, TDP2 absorb 13, UHRF1 MBD2 ctr -16, LEDGF integ inh -1, PRMT1 FP inh 54*, MBD2 DNA inh -11 and PRMT1 confirm 1.
`O=C1CC(c2ccccc2)Oc2cc(O)cc(O)c21` (stereo not given) gave SIAE primary 1, TDP2 absorb -2, UHRF1 MBD2 ctr 0, LEDGF integ inh -1, PRMT1 FP inh 3 and MBD2 DNA inh -3.
`COc1ccc(-c2onc3ccc(Cl)cc23)cc1` gave SIAE primary 0, TDP2 absorb -2, UHRF1 MBD2 ctr -2, LEDGF integ inh -3, PRMT1 FP inh 30*, MBD2 DNA inh -7 and PRMT1 confirm 13.
For CC(=O)Nc1ccc(SCC(=O)Nc2ccc3c(c2)OCCO3)cc1 the results were SIAE primary 1, TDP2 absorb -4, UHRF1 MBD2 ctr -1, LEDGF integ inh -2, PRMT1 FP inh 58*, MBD2 DNA inh 0 and PRMT1 confirm 54*.
NC(=O)C1CCN(C2CC(=O)N(c3ccc(F)c(Cl)c3)C2=O)CC1 (stereo not given) was read as SIAE primary -4, TDP2 absorb 8, UHRF1 MBD2 ctr 1, LEDGF integ inh -1, PRMT1 FP inh 30*, MBD2 DNA inh 0 and PRMT1 confirm 9.
c1ccc(-c2c[nH]c3ccc(OCc4ccc5ccccc5n4)c(-c4ccccc4)c23)cc1 was read as SIAE primary -7, TDP2 absorb -8, UHRF1 MBD2 ctr 0, LEDGF integ inh 6, PRMT1 FP inh 6 and MBD2 DNA inh -2.
For CN1c2ccsc2/C(=N/Nc2ccccc2)CS1(=O)=O the results were SIAE primary 5, TDP2 absorb 3, UHRF1 MBD2 ctr 24*, LEDGF integ inh -1, PRMT1 FP inh 38*, MBD2 DNA inh 7 and PRMT1 confirm 1.
`CCc1ccc(NC(=S)/N=C(\N)Nc2nc(C)c3cc(CC)ccc3n2)cc1` gave SIAE primary -18, TDP2 absorb -4, UHRF1 MBD2 ctr 4, LEDGF integ inh 2, PRMT1 FP inh -3 and MBD2 DNA inh 5.
`O=C(Nc1cccc(S(=O)(=O)N2CCCCC2)c1)c1ccc2ccccc2n1` gave SIAE primary -22, TDP2 absorb -2, UHRF1 MBD2 ctr -1, LEDGF integ inh 2, PRMT1 FP inh -1 and MBD2 DNA inh -1.
`Cc1cc(-c2ccco2)n(-c2ccccc2)n1` gave SIAE primary -4, TDP2 absorb 7, UHRF1 MBD2 ctr 1, LEDGF integ inh 4, PRMT1 FP inh 43*, MBD2 DNA inh 6 and PRMT1 confirm 21*.
Screening N#CCC[C@H]1CC[C@]2(CCCN(C(=O)c3ccc4ccccc4n3)C2)O1 returned SIAE primary 7, TDP2 absorb 11, UHRF1 MBD2 ctr -3, LEDGF integ inh -6, PRMT1 FP inh 2 and MBD2 DNA inh -3.
`OCCOCCn1c(C(CO)Nc2nc(-c3ccc(F)cc3)cs2)nc2ccccc21` (stereo not given) gave SIAE primary 4, TDP2 absorb 4, UHRF1 MBD2 ctr -1, LEDGF integ inh 1, PRMT1 FP inh 1 and MBD2 DNA inh 2.
O=C(NC1CCCC1)C1(C(=O)C2CC2)CC(c2ccccn2)=NO1 (stereo not given) was read as SIAE primary 3, TDP2 absorb -6, UHRF1 MBD2 ctr 3, LEDGF integ inh 1, PRMT1 FP inh -1 and MBD2 DNA inh 0.
`CCNC(=S)NNC(=O)c1cnccn1` gave SIAE primary 5, TDP2 absorb -4, UHRF1 MBD2 ctr 4, LEDGF integ inh -1, PRMT1 FP inh -4 and MBD2 DNA inh 1.
